PMC6217654 (ACS Omega, 2018)

Tests used:
[1] = tested on: CYP1A2, CYP2A6, CYP2B6, CYP2C8, CYP2C9, CYP2C19, CYP2D6, CYP2E1, CYP3A4/5, CYP4A11; test: Direct CYP inhibition, 10 CYP enzymes; assay type: in vitro ADME; settings: human
[2] = tested on: CYP1A2, CYP2A6, CYP2B6, CYP2C9, CYP2C19, CYP2D6, CYP2E1, CYP3A4/5, CYP4A11; test: Direct CYP inhibition, 10 CYP enzymes; assay type: in vitro ADME; settings: human
[3] = PK of TRH and 79 after oral administration to fasted conscious rats; assay type: in vivo, rat
In short: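 Male Wistar rats (10–11 weeks, 230–274 g, n ≥ 4), fasted from the evening before dosing to the 12 h sample. Jugular cannula placed under isoflurane 2–3 days before. Single p.o. dose of 40 mg/4 mL/kg in saline. Heparinized blood (~0.3 mL) drawn via cannula; plasma deproteinized with methanol; HPLC with UV absorbance detection. Cmax, Tmax, AUC0–8h given as mean ± SD.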

[4] = tested on: reserpine-induced hypothermia mice; test: Antagonistic effect on reserpine-induced hypothermia in mice; assay type: in vivo; settings: p.o.
In short: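 Male ddY mice (bought at 6 weeks, 1-week quarantine, ~25 °C). Reserpine 3 mg/kg s.c.; mice with rectal temperature ≤30 °C about 18 h later were used. Test compound in saline p.o. at 5 μmol/kg, TRH at 50 μmol/kg, saline controls. Rectal temperature by thermistor before and up to 7 h post-dose. Trapezoidal AUC0–7h, with saline AUC subtracted. Mean ± SD, ≥3 animals.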

[5] = tested on: rats with Ara-C-induced cerebellar damage; test: Ara-C-induced cerebellar ataxia in rats, open field fall index; assay type: in vivo, rat; settings: 79 10 and 30 mg/kg p.o. once daily for 7 days, vs control
CYP2C8 = target: T1, CYP2C8 (Homo sapiens, UniProt P10632); test: Direct CYP inhibition, CYP2C8; assay type: in vitro ADME
T1 sequence (P10632 1-490): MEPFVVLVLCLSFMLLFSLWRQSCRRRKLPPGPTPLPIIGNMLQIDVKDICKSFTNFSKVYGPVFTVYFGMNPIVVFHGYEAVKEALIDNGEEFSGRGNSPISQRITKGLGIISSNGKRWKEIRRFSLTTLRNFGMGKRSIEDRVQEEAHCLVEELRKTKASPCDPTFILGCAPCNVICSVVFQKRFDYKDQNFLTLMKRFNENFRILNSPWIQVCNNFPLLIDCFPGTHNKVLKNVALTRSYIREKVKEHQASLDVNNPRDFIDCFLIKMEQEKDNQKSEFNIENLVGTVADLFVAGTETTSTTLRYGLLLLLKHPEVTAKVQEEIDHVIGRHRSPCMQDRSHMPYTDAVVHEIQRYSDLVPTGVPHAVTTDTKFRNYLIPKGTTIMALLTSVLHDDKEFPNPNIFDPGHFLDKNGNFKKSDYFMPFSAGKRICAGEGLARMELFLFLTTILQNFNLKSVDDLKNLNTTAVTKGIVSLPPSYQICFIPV

rats = test: Acute lethal dose, single oral administration in rats; assay type: in vivo, rat
human TRH-R = settings: read-out: Ki for human TRH-R; in vitro binding, reported previously; cited from earlier work
[6] = Stability in rat plasma, cerebrum and cerebellum homogenate at 37 °C; assay type: in vitro ADME; settings: for compound remaining, cerebellum: rat cerebellum homogenate; for compound remaining, cerebrum: rat cerebrum homogenate; for compound remaining, plasma: rat plasma
plasma TSH level = test: TSH releasing activity after oral administration in rats; assay type: in vivo; settings: rat
In short: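 Male Sprague-Dawley rats (258–320 g, n ≥ 4, fed), dosed p.o. at 0.1 or 1 mg/2 mL/kg in water. Blood taken by decapitation at scheduled times, clotted 30 min at 25 °C, centrifuged for serum. TSH measured by [125I] rat TSH assay kit with magnetic separation. Mean ± SD.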

[7] = male, Wistar, rat, plasma, po, 40 mg/kg

SMILES: C[C@@H]1OC(=O)N[C@@H]1C(=O)N[C@@H](Cc1cscn1)C(=O)N1CCC[C@H]1C [Compound 79, 1-{N-[(4S,5S)-(5-Methyl-2-oxooxazolidine-4-yl)carbonyl]-3-(thiazol-4-yl)-L-alanyl}-(2R)-2-methylpyrrolidine trihydrate]
- inhibition at 300 μM [1]: ≤ 50%
- inhibition at 300 μM [2]: ≤ 10%
- Cmax and AUC0–8h relative to TRH ([3]; fasted rats, p.o. 40 mg/kg): over 12 times
- AUC(0-t) [3, 7]: 817 ± 349 ng·h/mL
- Cmax [3, 7]: 636 ± 232 ng/mL
- Tmax [3, 7]: 15 min
- rectal temperature compared with saline levels ([4]; 79 5 μmol/kg from 2 to 7 h, TRH 50 μmol/kg from 0 to 7 h): > 2.5 °C
- rectal temperature ΔAUC0–7h = AUC0–7h(compounds) – AUC0–7h(saline) ([4]; reserpine-induced hypothermia mice, TRH 50 μmol/kg, 79 5 μmol/kg): 28.0 ± 4.3 °C·h
- rectal temperature AUC0–7h ([4]; reserpine-induced hypothermia mice, TRH 50 μmol/kg, 79 5 μmol/kg, mean ± SD): 233.4 ± 4.3 °C·h
- fall index [5]: significant decrease
- inhibition at 300 μM (CYP2C8): ~20%
- acute lethal dose (rats): over 2000 mg/kg
- Ki (human TRH-R): 0.702 µM
- compound remaining, cerebellum ([6]; 15 min): 100 ± 0.0%
- compound remaining, cerebellum ([6]; 30 min): 99.9 ± 0.0%
- compound remaining, cerebellum ([6]; 60 min): 99.7 ± 0.0%
- compound remaining, cerebellum ([6]; 120 min): 99.6 ± 0.1%
- compound remaining, cerebellum ([6]; 180 min): 99.5 ± 0.1%
- compound remaining, cerebrum ([6]; 15 min): 100.2 ± 0.2%
- compound remaining, cerebrum ([6]; 30 min): 100.2 ± 0.1%
- compound remaining, cerebrum ([6]; 60 min): 100.3 ± 0.1%
- compound remaining, cerebrum ([6]; 120 min): 99.9 ± 0.1%
- compound remaining, cerebrum ([6]; 180 min): 99.7 ± 0.1%
- compound remaining, plasma ([6]; 15 min): 100 ± 0.1%
- compound remaining, plasma ([6]; 30 min): 99.8 ± 0.1%
- compound remaining, plasma ([6]; 60 min): 99.6 ± 0.3%
- compound remaining, plasma ([6]; 120 min): 99.8 ± 0.2%
- compound remaining, plasma ([6]; 180 min): 99.8 ± 0.1%
- plasma TSH level (plasma TSH level; p.o. 0.1 mg/kg, at 0.5 h): 46.8 ng/mL
- plasma TSH level (plasma TSH level; p.o. 1 mg/kg, at 0.5 h): 80.4 ng/mL
- plasma TSH level (plasma TSH level; p.o. 0.1 and 1 mg/kg, at 24 h): recovered to vehicle levels
